# Experimental data taken from ChEMBL document CHEMBL2401625, “Synthesis and evaluation of pharmacological properties of some new xanthone derivatives with piperazine moiety” (Bioorg Med Chem Lett, 2013).
# Active and inactive are the calls of the source. The calls are words filed in the database; no cut-off is given here.
# Key:
# [1] = system: Rattus norvegicus; test: Anticonvulsant activity in Sprague-Dawley rat assessed as protection against maximal electroshock-induced seizures at 30 mg/kg, po after 0.25 hrs; assay type: functional, organism-based; design: dose 30 mg/kg
# Procedure, shortened: (§1)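 Rats dosed orally at 30 mg/kg and tested in MES at several time points after dosing. Protection means seizures were prevented. Result is recorded as number of animals protected over number tested.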
# [2] = system: Rattus norvegicus; test: Anticonvulsant activity in Sprague-Dawley rat assessed as protection against maximal electroshock-induced seizures at 30 mg/kg, po after 2 hrs; assay type: functional, organism-based; design: dose 30 mg/kg; procedure, shortened: as §1
# [3] = system: Mus musculus; test: Anticonvulsant activity in CF1 mouse assessed as protection against maximal electroshock-induced seizures at 100 mg/kg, ip after 0.5 hrs; assay type: functional, organism-based; design: dose 100 mg/kg
# Procedure, shortened: (§2)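 Mice given compound i.p. at 30, 100 or 300 mg/kg and tested 0.5 or 4 h after dosing. Seizures were induced by maximal electroshock (MES) or subcutaneous metrazole (ScMet). Prevention of seizures counts as protection. Result is recorded as number of animals protected over number tested.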
# [4] = target: T1, Adrenergic receptor alpha-1 (Rattus norvegicus, UniProt P15823+P23944+P43140); test: Displacement of [3H]prazosin from alpha1-adrenergic receptor in rat cerebral cortex after 30 mins by scintillation counting; assay type: tissue-based
# T1 sequence (P15823 whole entry): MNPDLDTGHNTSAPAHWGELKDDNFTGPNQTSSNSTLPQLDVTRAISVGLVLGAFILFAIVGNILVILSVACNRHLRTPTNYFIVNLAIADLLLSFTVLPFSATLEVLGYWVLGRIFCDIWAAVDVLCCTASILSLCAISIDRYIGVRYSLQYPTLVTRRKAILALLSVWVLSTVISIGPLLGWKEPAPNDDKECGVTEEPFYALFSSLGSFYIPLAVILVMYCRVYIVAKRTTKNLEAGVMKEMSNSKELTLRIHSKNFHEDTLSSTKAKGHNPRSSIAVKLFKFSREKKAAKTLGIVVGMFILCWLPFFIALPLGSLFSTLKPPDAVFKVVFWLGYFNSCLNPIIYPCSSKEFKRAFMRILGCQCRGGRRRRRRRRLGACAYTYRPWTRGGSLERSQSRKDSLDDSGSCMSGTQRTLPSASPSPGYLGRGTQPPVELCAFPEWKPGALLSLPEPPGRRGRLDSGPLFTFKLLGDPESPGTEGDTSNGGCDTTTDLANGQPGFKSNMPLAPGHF
# T1 sequence (P23944 whole entry): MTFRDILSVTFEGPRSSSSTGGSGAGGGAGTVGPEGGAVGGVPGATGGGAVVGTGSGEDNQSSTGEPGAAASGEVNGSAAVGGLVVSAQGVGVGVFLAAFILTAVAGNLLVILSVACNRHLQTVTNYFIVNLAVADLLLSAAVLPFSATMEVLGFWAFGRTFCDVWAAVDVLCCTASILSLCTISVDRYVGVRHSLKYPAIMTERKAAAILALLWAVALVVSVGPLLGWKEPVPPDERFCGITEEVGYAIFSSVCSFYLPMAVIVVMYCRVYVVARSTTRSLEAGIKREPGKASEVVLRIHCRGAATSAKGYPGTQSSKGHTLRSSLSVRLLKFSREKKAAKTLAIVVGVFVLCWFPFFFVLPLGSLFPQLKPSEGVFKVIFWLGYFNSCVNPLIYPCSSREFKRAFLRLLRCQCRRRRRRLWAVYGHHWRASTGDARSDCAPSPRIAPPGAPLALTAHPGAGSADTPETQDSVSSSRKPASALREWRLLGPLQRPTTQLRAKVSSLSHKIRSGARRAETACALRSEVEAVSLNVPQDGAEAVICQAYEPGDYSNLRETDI
# T1 sequence (P43140 whole entry): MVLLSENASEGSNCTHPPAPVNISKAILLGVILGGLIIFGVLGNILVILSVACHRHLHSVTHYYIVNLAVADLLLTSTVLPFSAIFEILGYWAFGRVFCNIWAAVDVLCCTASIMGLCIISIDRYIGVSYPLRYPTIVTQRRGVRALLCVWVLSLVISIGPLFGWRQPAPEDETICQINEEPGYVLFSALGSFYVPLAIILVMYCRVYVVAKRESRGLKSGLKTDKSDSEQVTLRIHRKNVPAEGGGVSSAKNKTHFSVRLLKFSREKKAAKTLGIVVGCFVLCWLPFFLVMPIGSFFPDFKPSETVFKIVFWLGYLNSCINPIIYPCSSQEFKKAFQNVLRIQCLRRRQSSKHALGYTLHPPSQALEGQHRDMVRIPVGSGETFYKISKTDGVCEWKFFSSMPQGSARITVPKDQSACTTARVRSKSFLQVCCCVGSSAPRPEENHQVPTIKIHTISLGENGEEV
# Procedure, shortened: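 Radioligand binding on rat brain tissue membranes, run in 96-well format. [3H]prazosin was used for α1 (n = 2) and [3H]CGP-12177 for β1 (n = 2). Ki was calculated by the Cheng–Prusoff equation.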
# [5] = system: Mus musculus; test: Neurotoxicity in CF1 mouse assessed as minimal motor impairment at 30 mg/kg, ip after 4 hrs by rotorod test; assay type: toxicity, organism-based; design: dose 30 mg/kg, route intraperitoneal; details: in vivo
# Procedure, shortened: (§3)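 Rotarod neurotoxicity screen in mice dosed i.p. at 30, 100 or 300 mg/kg, read 0.5 or 4 h after dosing. The animal must stay on a rod rotating at 6 rpm without falling, measured 3 times within 1 min. A fall counts as minimal motor impairment. Result is recorded as impaired animals over animals used.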
# [6] = system: Mus musculus; test: Anticonvulsant activity in CF1 mouse assessed as protection against maximal electroshock-induced seizures at 30 mg/kg, ip after 4 hrs; assay type: functional, organism-based; design: dose 30 mg/kg; procedure, shortened: as §2
# [7] = target: T2, 5-hydroxytryptamine receptor 1A (Homo sapiens, UniProt P08908); test: Displacement of [3H]8-OH-DPAT from human 5HT1A receptor expressed in HEK293 cells after 1 hr; assay type: cell-based
# T2 sequence (P08908 whole entry): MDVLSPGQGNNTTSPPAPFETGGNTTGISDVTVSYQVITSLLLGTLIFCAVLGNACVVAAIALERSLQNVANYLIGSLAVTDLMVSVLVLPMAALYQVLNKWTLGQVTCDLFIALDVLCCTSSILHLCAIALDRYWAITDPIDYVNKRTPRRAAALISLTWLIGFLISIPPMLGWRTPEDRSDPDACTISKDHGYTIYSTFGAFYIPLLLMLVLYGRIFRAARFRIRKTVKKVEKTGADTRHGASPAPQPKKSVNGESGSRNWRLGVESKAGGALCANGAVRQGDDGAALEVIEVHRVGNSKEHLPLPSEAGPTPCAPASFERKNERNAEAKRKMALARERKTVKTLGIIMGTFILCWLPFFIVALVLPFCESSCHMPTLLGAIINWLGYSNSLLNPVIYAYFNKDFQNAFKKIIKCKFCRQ
# [8] = system: Rattus norvegicus; test: Neurotoxicity in Sprague-Dawley rat assessed as minimal motor impairment at 30 mg/kg, po after 4 hrs by rotorod test; details: in vivo
# [9] = system: Mus musculus; test: Neurotoxicity in CF1 mouse assessed as minimal motor impairment at 100 mg/kg, ip after 4 hrs by rotorod test; assay type: toxicity, organism-based; design: dose 100 mg/kg, route intraperitoneal; details: in vivo; procedure, shortened: as §3
structure (smiles),measurement,setting,value
Cl.Cl.Cl.O=c1c2ccc(Cl)cc2oc2c(CN3CCN(CCO)CC3)cccc12,Activity,[1],inactive
same,Activity,[2],inactive
same,Activity,[3],Active
same,Ki,[4],3.93 µM
same,Activity,[5],Non-toxic
same,Activity,[6],inactive
same,Ki,[7],4.5 µM
same,Activity,[8],Non-toxic
same,Activity,[9],Non-toxic
